Our source for the IC50 and inhibition of growth values is ChEMBL document CHEMBL3112521, “Design, synthesis and biological evaluation of (E)-2-(2-arylhydrazinyl)quinoxalines, a promising and potent new class of anticancer agents” (Bioorg Med Chem Lett, 2014).

Assay [1] has as its system OVCAR-8. Put plainly: Cytotoxicity against human OVCAR8 cells assessed as growth inhibition by MTT assay. The class given is functional, cell-based. Summed up:
(§1)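 Dose-response on HCT-116, OVCAR-8, HL-60 (leukemia) and SF-295 cells, with doxorubicin as positive control. IC50 is taken as the concentration inducing 50% inhibition of cell growth. Data come from three independent experiments, each run in triplicate.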

Assay [2] relates to OVCAR-8. Put plainly: Cytotoxicity against human OVCAR8 cells assessed as growth inhibition at 5 ug/ml by MTT assay. The class given is functional. Conditions: read-out: GI. Summed up:
(§2)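 Single-concentration MTT screen at 5 µg/mL across SF-295 (glioblastoma), OVCAR-8 (ovary) and HCT-116 (colon) cells. Read-out is percent growth inhibition, reported with sd.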
On the technique in general: Formazan colour is commonly taken as a measure of viable cells.

Another assay has as its system HL-60. The experiment in a line: Cytotoxicity against human HL60 cells assessed as growth inhibition by MTT assay. In kind it is functional, cell-based. Summed up:
as §1

Assay [3] deals with SF-295. The experiment in a line: Cytotoxicity against human SF295 cells assessed as growth inhibition by MTT assay. In kind it is functional, cell-based. Summed up: as §1
Assay [4] deals with HCT-116. The experiment in a line: Cytotoxicity against human HCT116 cells assessed as growth inhibition at 5 ug/ml by MTT assay. The class given is functional. Conditions: read-out: GI. The gist of the method: as §2
For assay [5], the system named is HCT-116. Put plainly: Cytotoxicity against human HCT116 cells assessed as growth inhibition by MTT assay. In kind it is functional, cell-based. The gist of the method: as §1
For assay [6], the system named is SF-295. The experiment in a line: Cytotoxicity against human SF295 cells assessed as growth inhibition at 5 ug/ml by MTT assay. The class given is functional. The conditions noted are these: read-out: GI. The gist of the method:
as §2

pIC50: −log10 of the molar value.

In general, pIC50 refers to the IC50 on a negative log10 scale, so that one unit is a factor of ten. For `Clc1cccc(/C=N/Nc2cnc3ccccc3n2)c1Cl`, the pIC50 in the assay with OVCAR-8 [1] is 5.21; in the assay on HL-60, 4.97; in the assay on SF-295 [3], 5.21; with HCT-116 [5], 5.15. The inhibition of growth at 5 µg/mL in the assay on OVCAR-8 [2] was 100%; in the assay with HCT-116 [4] it was 97.5%; with SF-295 [6], 84.3%.
As for `COc1ccc(/C=N/Nc2cnc3ccccc3n2)c(O)c1`, the pIC50 in the assay with OVCAR-8 [1] was 5.12; with HL-60, 5.38; with SF-295 [3], 4.80; with HCT-116 [5], 4.85. In addition, the inhibition of growth at 5 µg/mL in the assay on OVCAR-8 [2] was determined as 80.9%; in the assay on HCT-116 [4] it was 83.1%; in the assay on SF-295 [6], 66.4%.
With `Oc1cccc(/C=N/Nc2cnc3ccccc3n2)c1O`, the pIC50 in the assay on OVCAR-8 [1] was 5.97; in the assay with HL-60, 6.50; with SF-295 [3] it was 5.90; in the assay with HCT-116 [5] it was 5.75. For the same molecule, the results for the inhibition of growth at 5 µg/mL with OVCAR-8 [2], in the assay on HCT-116 [4] and in the assay on SF-295 [6] were 97.9%, 84% and 81.2%, respectively.
In the case of `COc1cccc2c1C(=O)c1c(O)c3c(c(O)c1C2=O)C[C@@](O)(C(=O)CO)C[C@@H]3O[C@H]1C[C@H](N)[C@H](O)[C@H](C)O1` [DOXORUBICIN], the figures for the pIC50 in the assay on OVCAR-8 [1] and in the assay on HCT-116 [5] were 6.31 and 6.64, respectively.
As for `Clc1ccccc1/C=N/Nc1cnc2ccccc2n1`, the inhibition of growth at 5 µg/mL in the assay on OVCAR-8 [2] amounted to 9.09%; in the assay with HCT-116 [4] it was 12.1%; with SF-295 [6], 31.9%.
As to `COc1ccc(OC)c(/C=N/Nc2cnc3ccccc3n2)c1`, the inhibition of growth at 5 µg/mL worked out at 18.5% in the assay with OVCAR-8 [2], 0% in the assay with HCT-116 [4] and 44.6% with SF-295 [6].
Consider `COc1cc(/C=N/Nc2cnc3ccccc3n2)cc(OC)c1OC`, for which the figures for the inhibition of growth at 5 µg/mL with OVCAR-8 [2], in the assay with HCT-116 [4] and with SF-295 [6] were 38.8%, 20.7% and 60.1%, respectively.
Taken in the same sequence, the figures for `COc1ccc(/C=N/Nc2cnc3ccccc3n2)cc1` were 14.4%, -43.6% and 0.52%.
As to `Oc1ccccc1/C=N/Nc1cnc2ccccc2n1`, the pIC50 was 5.46 in the assay on OVCAR-8 [1], 6.09 in the assay on HL-60, 5.64 with SF-295 [3] and 5.31 in the assay on HCT-116 [5]. The inhibition of growth at 5 µg/mL with OVCAR-8 [2] is 95.4%; in the assay on HCT-116 [4], 77%; in the assay with SF-295 [6], 61.5%.
Turning to `O=[N+]([O-])c1ccc(O)c(/C=N/Nc2cnc3ccccc3n2)c1`, the pIC50 was 5.55 with OVCAR-8 [1], 5.76 in the assay with HL-60, 5.68 in the assay on SF-295 [3] and 5.36 in the assay on HCT-116 [5]. Besides, the inhibition of growth at 5 µg/mL in the assay on OVCAR-8 [2] was determined as 95.6%; in the assay with HCT-116 [4], 92.1%; with SF-295 [6] it was 78.5%.
`Cc1ccc(/C=N/Nc2cnc3ccccc3n2)cc1`: the results for the inhibition of growth at 5 µg/mL with OVCAR-8 [2], with HCT-116 [4] and in the assay with SF-295 [6] were 29%, 19.6% and 18.1%, respectively.
